In the library only some 4.7% were active in any assay of this set; here they are far more common.
ADAM17 inh – ADAM17 inhibitors, primary screen, biochemical, QFRET | recombinant ADAM17, EDANS/DABCYL FRET peptide cleavage | inhibition, % at 6.95 µM | hit rate 0.83% among 370,000 | AID 720648, 2013;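 active = inhibition above the mean of compounds lying between control limits plus 3 SD, set per campaign, cut at about 8.5% in these data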;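 also: 0% = DMSO-only wells as the low control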
Target sequence (P78536 215-824 limits assumed): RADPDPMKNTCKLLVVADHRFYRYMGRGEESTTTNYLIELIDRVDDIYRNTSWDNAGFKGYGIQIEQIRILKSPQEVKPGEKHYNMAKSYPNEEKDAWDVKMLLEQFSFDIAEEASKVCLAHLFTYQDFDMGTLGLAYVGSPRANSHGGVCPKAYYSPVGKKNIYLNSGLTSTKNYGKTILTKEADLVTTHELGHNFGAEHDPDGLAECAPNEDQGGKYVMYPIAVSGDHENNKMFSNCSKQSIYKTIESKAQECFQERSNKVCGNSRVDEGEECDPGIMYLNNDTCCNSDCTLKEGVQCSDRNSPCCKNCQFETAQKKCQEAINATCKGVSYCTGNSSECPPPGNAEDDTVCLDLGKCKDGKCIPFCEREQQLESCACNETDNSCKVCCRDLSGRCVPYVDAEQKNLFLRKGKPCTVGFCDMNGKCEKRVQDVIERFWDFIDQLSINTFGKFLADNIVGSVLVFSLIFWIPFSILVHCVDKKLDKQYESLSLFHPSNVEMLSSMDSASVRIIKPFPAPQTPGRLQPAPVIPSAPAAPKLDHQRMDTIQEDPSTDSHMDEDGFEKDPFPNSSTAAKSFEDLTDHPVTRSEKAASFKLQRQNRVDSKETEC
GRIN3A LBD mod – binders of NR3A ligand-binding domain, primary screen, biophysical, differential scanning fluorimetry, uHTS. NR3A LBD differential scanning fluorimetry, Tm shift; 0% = protein alone, 100% = glycine-bound protein. Tm shift relative to glycine control, % at 25 µM. hit rate 2.5% among 340,000. Glutamate receptor ionotropic, NMDA 3A (GRIN3A) ligand-binding domain. AID 1259313, 2017;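 active = melting temperature shift of at least 10% of the positive control shift, at one fixed dose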
ADAM10 inh – human ADAM10 inhibitors, primary screen, biochemical, QFRET, HTS | Disintegrin and metalloproteinase domain-containing protein 10 (Homo sapiens), O14672 | recombinant ADAM10, EDANS/DABCYL FRET peptide cleavage, 3 h | inhibition, % at 7 µM | hit rate 0.62% among 370,000;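 active = inhibition above a per-campaign cutoff equal to the mean of compounds falling between control-based bounds plus 3 SD, cut at about 20% in these data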;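 also: 0% = DMSO wells while the 100% control is not disclosed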
SKN-1 block – suppressors of acrylamide-induced Pgst-4::GFP reporter in worms, primary screen, SKN-1 inhibitor project, whole organism, uHTS, GFP/RFP fluorescence ratio, strain VP596; C. elegans VP596 Pgst-4::GFP/RFP ratio, 24 h; inhibition, % at 21.8 µM; hit rate 0.49% among 360,000; AID 624304, 2012;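 active = interference check ratio from 0.5 to 1.5 plus GFP to RFP signal ratio inhibition reaching or exceeding a fixed threshold, cut at about 30% in these data, passing the limit was not always enough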
MT1-MMP act inh – blockers of MT1-MMP proenzyme processing, primary screen, HT1080 RFP-PRO-GFP cells, GFP/RFP fluorescence. Matrix metalloproteinase-14 (Homo sapiens), P50281. GFP/RFP ratio fluorescence, overnight; percent of plate control window, DMSO zero. GFP/RFP ratio change, % at 20 µM. hit rate 0.061% among 360,000. AID 651647, 2012;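 active = GFP/RFP ratio change of at least 30% with cell ATP level not reduced by more than half and red fluorescence within 50% of control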
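Assay system: HT1080 cells carrying an RFP-PRO-GFP reporter | Dosing: Single dose of 20 µM compound, 1% DMSO final | Incubation: Cells overnight before dosing, compound overnight, 37 °C, 5% CO2 | Evaluation: GFP/RFP fluorescence ratio | Control set: DMSO and RFP-L50D-GFP cell wells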
MPTP block – mitochondrial permeability transition pore inhibitors, primary screen, biochemical, isolated mouse mitochondria, absorbance | Ca2+ swelling absorbance, 30 min | inhibition, % at 10 µM | hit rate 1.4% among 360,000;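 active = inhibition of 50% or more, scaled per plate between neutral and stimulator controls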;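 also: 0% = DMSO wells given calcium and 100% = 1 mM EGTA wells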
Rh123 counter – fluorescence retest of MPTP screen hits in isolated mitochondria, single concentration; shares compounds with MPTP block; membrane potential, Rhodamine 123 fluorescence; inhibition, % at 10 µM; hit rate 78% among 5,000; AID 624504, 2012; in the data active = inhibition above about 22%;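 also: 0% = DMSO vehicle and 100% = positive control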
MPTP abs DR – mitochondrial permeability transition pore inhibitors, dose response, biochemical, absorbance, uHTS hits; IC50, µM; AID 651561, 2012; isolated mitochondria swelling; shares compounds with MPTP block; hit rate 58% among 780; in the data active = IC50 below about 20 µM
MPTP counter DR – fluorescent counter-screen in isolated mitochondria, dose response, counter-screen for MPTP inhibitor project, biochemical, fluorescence, uHTS hits; shares compounds with MPTP block; AID 651564, 2012; isolated mitochondria counterscreen, fluorescence read-out; hit rate 49% among 780; IC50, µM; in the data active = IC50 below about 80 µM
Active calls of the source: *; i = inactive; · = no result shown.

SMILES	ADAM17 inh	GRIN3A LBD mod	ADAM10 inh	SKN-1 block	MT1-MMP act inh	MPTP block	Rh123 counter	others
COc1ccc(Cl)cc1NC(=O)c1cccc([N+](=O)[O-])c1O	-1	2	5	3	27	85*	96*
N#Cc1ccsc1NC(=O)COC(=O)c1ccc(NC(N)=O)cc1	-3	-2	-4	-7	0	2	·
CCC(=O)c1ccccc1OCCCN1CCC(Cc2ccccc2)CC1	-2	2	10	-4	8	69*	60*
FC(F)(F)c1nnc(-c2ccccc2)nc1Oc1ccc(Cl)cc1Cl	3	-7	6	3	-2	71*	1	MPTP abs DR=14*;MPTP counter DR=>80
COc1ccccc1CNC(=O)C(CCSC)NC(=O)C1CCC(C)CC1 (configuration not stated)	-7	1	-2	5	-4	1	·
CC(C)CNC(=O)CN1C(=O)NC2(CCCc3ccccc32)C1=O (configuration not stated)	-2	0	-3	-2	1	-1	·
CC(Nc1ncnc2sccc12)c1ccccc1 (configuration not stated)	1	0	3	6	-1	84*	80*
CCOC(=O)c1sc(=S)n(C)c1NC(=O)c1ccc(C(C)(C)C)cc1	3	5	3	6	-9	75*	88*
Cc1ccc(NC(=O)Nc2nc3ccc(S(C)(=O)=O)cc3s2)cc1	-9	28*	-3	2	-8	65*	70*
Oc1ccc(Cl)cc1Cc1cc(Cl)ccc1O	8	17*	26*	-8	26	86*	86*
Cc1ccc(C(=O)O/N=C2\CCSc3ccc(C)cc32)cc1	-1	2	-1	-4	-1	1	·
COc1ccc(CNC(=S)Nc2ccc(Br)cc2)cc1	4	-4	13	1	5	88*	92*
Nc1ccc(N=Nc2ccc(N)cc2)cc1	-2	-26	-3	10	15	1	·
CCOC(=O)Cc1csc(NC(=S)NC(=O)CC(C)C)n1	3	2	-1	2	5	2	·
COc1ccccc1NS(=O)(=O)c1cccc(NC(=O)c2[nH]c(C)c(C(C)=O)c2C)c1	1	-5	-4	0	3	66*	64*
CCOc1ccc(-c2csc(/C(C#N)=C\c3ccc(O)c([N+](=O)[O-])c3)n2)cc1	-8	8	-18	7	-2	73*	70*
O=C(NC(=S)NN1CCCCC1c1cccnc1)c1ccc(Cl)cc1Cl (configuration not stated)	4	-2	-9	-5	1	52*	65*
O=C(Nc1nccs1)c1ccc(Cl)c(S(=O)(=O)N2CCCCC2)c1	3	-14	10	4	-3	0	·
Cc1ccccc1CS(=O)(=O)c1nnc([C@H](CC(C)C)NC(=O)OC(C)(C)C)o1	1	1	2	16	1	75*	-3
COc1ccc(OCC(=O)N2CCN(c3nnc(-c4ccc(C)cc4)c4ccccc34)CC2)cc1	-1	0	10	-7	-3	60*	15	MPTP abs DR=20*;MPTP counter DR=22*
CC(C)N(C(=S)Nc1cccc(C(F)(F)F)c1)C(C)c1ccccn1 (configuration not stated)	-2	-2	-1	-7	4	92*	83*
CC1=Nn2c(nc(-c3ccccc3)c2-c2ccccc2)NC(=O)C1Br (configuration not stated)	-11	-1	-21	8	-7	0	·
Cc1c(N(C)C(=O)c2ccc3c(c2)OCO3)c(=O)n(-c2ccccc2)n1C	-4	0	-4	-23	-1	0	·
COc1ccc(/C=N/Nc2ccc([N+](=O)[O-])cc2)cc1Cn1cc([N+](=O)[O-])cn1	-1	7	0	29	6	3	·
O=c1[nH]c2ccc(NC(=S)Nc3ccc(Cl)cc3)cc2[nH]1	2	3	7	-11	4	56*	103*
SMILES	ADAM17 inh	GRIN3A LBD mod	ADAM10 inh	SKN-1 block	MT1-MMP act inh	MPTP block	Rh123 counter	others
CCOc1ccc(N(C)S(=O)(=O)c2ccc(C)c(C(=O)OCC(=O)c3c[nH]c4ccccc34)c2)cc1	-2	31*	1	9	-20	51*	30*
CC(C)(C)c1ccc(C(O)CCCN2CCC(C(O)(c3ccccc3)c3ccccc3)CC2)cc1 (configuration not stated)	-1	1	6	-19	-5	92*	-20
CN(Cc1ccccc1)CC(O)COc1ccc(CNCc2cccnc2)cc1 (configuration not stated)	-4	-1	0	-4	1	1	·
CCCc1cc(=O)[nH]c(SCC(=O)Nc2sccc2C#N)n1	-4	-1	-1	3	1	0	·
O=c1[nH]c2cc3c(cc2cc1C(c1nnnn1C1CCCCC1)N1CCSCC1)OCCO3 (configuration not stated)	-146	-12	-377	6	-5	63*	-2
Cc1ccc(NC(=S)NC(NC(=O)N(C)C)C(Cl)(Cl)Cl)cc1 (configuration not stated)	-1	-2	-6	3	3	1	·
CSc1nc(Oc2ccc3ccccc3c2)c2ccccc2n1	-3	0	-3	-7	-8	80*	5	MPTP abs DR=9.4*;MPTP counter DR=>80
O=C(CSc1nc2ccccc2o1)NN=C/C=C\c1ccccc1[N+](=O)[O-]	4	·	4	·	·	·	·
O=c1[nH]c(=O)n(Cc2ccco2)c2c1C(C(F)(F)F)(C(F)(F)F)N=C(CCC1CCCCC1)N2	-3	3	-6	-13	-46	70*	90*
